System: MS2 coat protein
Test: apparent Kd, MS2 coat protein; higher = weaker binding; RNA-MaP array; FMN 200 µM where present
How it was run: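 Each design was made on Illumina sequencing-chip clusters by stalled E. coli RNA polymerase and titrated with SNAP-549-labelled MS2 coat protein from 0.7 or 1.5 nM, doubling to 3 µM, in the absence and then the presence of constant ligand. The buffer was 100 mM Tris-HCl pH 7.5, 80 mM KCl, 4 mM MgCl2, BSA, DTT, yeast tRNA and Tween-20. The apparent Kd is the median of filtered per-cluster fits of binding curves, with green signal normalised to red-channel RNA signal and control-cluster median Fmax.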

[1] = designed as: ON switch for flavin mononucleotide, no ligand
[2] = ligand present: flavin mononucleotide, designed as: ON switch for flavin mononucleotide
[3] = designed as: OFF switch for flavin mononucleotide, no ligand
[4] = ligand present: flavin mononucleotide, designed as: OFF switch for flavin mononucleotide

Sequence | apparent Kd [1] [nM] | apparent Kd [2] [nM] | apparent Kd [3] [nM] | apparent Kd [4] [nM]
CGUAAGAUGCAGAAGGUGUUAGCUAGAGCUACGACAUGAGGAUCACCCAUGUACUAGAAACAGUACAAGGAUAUGCAUCUUACG | 17.3 | 6.56 | – | –
GUCAGCUCGUGAGGAUAUACAACACUGCUUCGGCAGUGUAUUAAGAUGACAUGAGGAUCACCCAUGUAGAAGGCACGAGCUGAU | – | – | 5.78 | 21
GUCAGCUCGUGAGGAUAUACAAGACUGCUUCGGCAGUGUAUUAAGAUCACAUGAGGAUCACCCAUGUAGAAGGCACGAGCUGAU | – | – | 8.12 | 79.6
GUUGUGUGAGGAUAUGCCUGGCCGUGAGGCCAGGUUGGGUGGCAGAAGGUACAUGAGGAUCACCCAUGUACGGG | – | – | 30 | 22.7
ACCGUAUGAACAUGAGGAUCACCCAUGUAAACGGAAACGAAUGAGGAUAUCGAUAGCAAAGCUAUCGAGAAGGCAUGGGACGGU | 64.5 | 26.8 | – | –
GACCGAUAGUCAGGAUAUGCAUGGUUAGUUGAUUACAUGAGGAUCACCCAUGUAGAAGGGACUUUGGCUAAAUCCGUGAUGCGU | – | – | 22.3 | 51.7
AAUAACAGAGGAUAUACUAUUUUAUGUGUUUGUUGUUUUAAACAUGAGGAUCACCCAUGUAGAAGGCUGAAUGA | – | – | 22.8 | 27.6
UUUACGUGAGGAUAUGCGAAUAGUACGUAAGUCAUACAGACGCAGAAGGCACAUGAGGAUCACCCAUGUGAACC | – | – | 22.7 | 80.4
AAAGUGUUAGGAUAUGUGAAGGCGUCUGAUAGACGAGGCCUGCAGAAGGGACAUGAGGAUCACCCAUGUAAAAA | – | – | 56.8 | 26
CUUAGACAUGAGGAUCACCCAUGUGAGGAUAUGAUGCGAUCGUGCUGACAUGAUCGCAUCAGAAGGCACAAAUG | – | – | 141 | 173
GGAUCGAAUGUGAGGAUAUGCUGGUCCUUGGAUCAGCAGAAGGCACAUGAGGAUCACCCAUGUGGUAACGGUCC | – | – | – | 554
AUCAGCUCGUCAGGAUAUACGUCAUUGCGUCAGCAGUGUGGUAAGAUCACAUGAGGAUCACCCAUGUAGAAGGGACGAGCUGAU | – | – | 13.9 | 286
CCGGUAUAGGAGGAUAUAGGAGUCGAUAGACACCUAGAAGGCCUGACAUGAGGAUCACCCAUGUGUCCUACCGG | – | – | 17 | 20
GGAAAACAUGAGGAUCACCCAUGUGAGGAUAUCGAUGUCCAAAAAAAAGUGCGGGACUCGAGAAGGCACUUGGU | – | – | 57.1 | 58.4
UUCGGCAGUGCAGGAUAUCUAGAGAAACACCUAAGAGAAGGGCAAACAUGAGGAUCACCCAUGUUUGGCGUGAGGUGAAGUUAG | – | – | 5.99 | 6.02
CUUUUGUGAGGAUAUCAGUAGUAAUACAAUAGUAUUACUACUGAGAAGGCACAUGAGGAUCACCCAUGUUUCUC | – | – | 42.4 | 121
UUGAUUAUACAAGGAUAUCUAUUGUAAUUGAGACUUACAUGAGGAUCACCCAUGUUAAUAUUUUUAGAGAAGGUGUAUUUUCAG | 32.3 | 22.9 | – | –
CGUGUAAACUCAGGAUAUCCUGCGAGCAACGGGUAUUGAGUCUUCACAUGAGGAUCACCCAUGUAGGAGAAGGGAGGUACAAAA | – | – | 72.6 | 187
GUGGUCAGACAUGAGGAUCACCCAUGUGGAAUAAAUAAGGAGAAGGAUAUGCAAUAUAGGAUAUAGUAGAAGGUCUGGUUGGUG | 83.5 | 97.2 | – | –

Sequence | apparent Kd [1] [nM] | apparent Kd [2] [nM] | apparent Kd [3] [nM] | apparent Kd [4] [nM]
UAUUAGUGAGGAUAUGAGUCGUAGAACAAUAGUACUACGUCUCAGAAGGUACAUGAGGAUCACCCAUGUUCCUU | – | – | 12.7 | 14.4
GUCAGCUCGUGAGGAUAUACAACACUGCUUCGGCAGGGUAUUAAGAUCACAUGAGGAUCACCCAUGUAGAAGGCACGAGCUGAU | – | – | 12.7 | 173
AUGUUACAUGAGGAUCACCCAUGUGAGGAUAUGUGUAUCCCUAAAAAAGUGUGGGACCAUAGAAGGCAUUUGGA | – | – | 59.1 | 64.1
AGCAUGUUAGGAUAUGCGAAGUCAGGACACACACUGACGAAGCAGAAGGAACAUGAGGAUCACCCAUGUAAGCA | – | – | 71.8 | 45.7
CCACAUGAGGAUCACCCAUGUAGGAUAAAUCACGGCUUGGCACAGGAUAUACGGAGCGACGGAUCGUAGAAGGGUGCACUCGGC | 8.37 | 6.07 | – | –
AUUAAACAUGAGGAUCACCCAUGUAAUAAUAUGGGAGGAUAUGCGAAUUUAAUUAUUUAAGCAGAAGGCCUAAUUA | 63 | 19.2 | – | –
CAGCCCUGAGGAUAUCUCAUCUCGCACAUGAGGAUCACCCAUGUUCUUCUCUGGGUUUCGAGAGAAGGCAGGCCUC | – | – | 586 | 434
ACACAUGAGGAUCACCCAUGUAGCUGGCGUCUGUGCCAGCCACAGGAUAUACGGCAACACAAGCCGUAGAAGGGUGAUAAACAC | 85.3 | 36.5 | – | –
AAUAUGUUGCAGAAGGCUAUAUUGUGGUAGUACCUCAUGACAUGAGGAUCACCCAUGUUUGUGUUGGAGGAUAUGCAAUAUAUU | – | – | 16.2 | 64.9
GCCAUCGUAUGAGGAUAUGGCACCGAAACGGUGCCAGAAGGCAUGUCGAUAGACAUGAGGAUCACCCAUGUAUUAUCGAUGGCA | 107 | 31.3 | – | –
GCAGCUAUUAUUAUACAUGAGGAUCACCCAUGUUACAUGUGUAAGGAUAUUGAAGUUUUUAUAAUCAAGAAGGUACUAUGCUGC | 14.4 | 9.33 | – | –
AUCAGCUCGUCAGGAUAUACGUCACUGCGUCAGCAGUGUCGUAAGAUCACAUGAGGAUCACCCAUGUAGAAGGGACGAGCUGAU | – | – | 5.31 | 5.49
UAAGUCGAGAAGAUAAUAAUGAAUACAUGAGGAUCACCCAUGUAGGAUAUGCAGUGGAAUACACUGCAGAAGGACAUACUCGAC | – | – | 14.3 | 16.9
AUCAUCUUAUCAGGAUAUGCGAGUCGACGAAAGUAGACAAUCUUGAUAACAUGAGGAUCACCCAUGUAGAAGGGAUGAGAUGAU | – | – | 48.1 | 51.7
AUAUAACAUGAGGAUCACCCAUGUCACUAAAGUCGAGGAUAUGGGCAGGUUAUAUCCGAACCAGAAGGCGAAUUAU | 220 | 29.2 | – | –
GGGAUUAAGGCAGGAUAUCCGGGUUGGCCUCGACAUGAGGAUCACCCAUGUGGAGAAGGGCCGAUUGCCCGUAGGGUGAUCAAG | – | – | 274 | 108
ACCUAGCCCAGGCCCACGGCAUCACAGGAUAUGCCGAUAACAUGAGGAUCACCCAUGUCAACUCCGCAGAAGGGUGAUAUCGUG | 89.2 | 13.5 | – | –
GACAUACAUGAGGAUCACCCAUGUUCAGGCGAACAAGGAUAUGUGUGGAAACCAUACUAUACAGAAGGUGUCUGUC | 63.1 | 38.8 | – | –
GGCGGCGCGGGCCACCGCAGAACCAGAAGGACAUGAGGAUCACCCAUGUAACAAAACAGGGCGGUGUAGGAUAUGGCAGGCCCG | – | – | 41.9 | 89.5

Sequence | apparent Kd [1] [nM] | apparent Kd [2] [nM] | apparent Kd [3] [nM] | apparent Kd [4] [nM]
AUUAUUUACAUAGGAUAUUGUUACAUGAGGAUCACCCAUGUUUUCAUGGUAUUAAUAUAUUAUUUCAAGAAGGAUGUAGUUACA | 37.4 | 20.9 | – | –
CGAUACAUGAGGGUCUCCCAUGACAUGAGGAUCACCCAUGUGCAGGAUAUACGUGUGAUGGUAUAGUAGAAGGGCAGUCUAUGU | – | – | 70.6 | 99.9
AAAAAACAUGAGGAUCACCCAUGUCAGGAUAUUCGAAAAAAAAAAAAAAAAAAAAAAAGGAGAAGGGACGAAAA | – | – | 60.1 | 50
AUAGCACAUGAGGAUCACCCAUGUGAGGAUAUUAGACCAUGGCUCUCAAAGACCAUGCUGAGAAGGCACUCGGG | – | – | 35.5 | 82.5
UAUUAAUGCAAGGAUAUGCUUUUAAUUUUUUUUGCAGAAGGUGCAACAUGAGGAUCACCCAUGUUUCCGGGUAU | – | – | 26.5 | 39.1
UAUUAGUGAGGAUAUGAGUCGUAGAACAAUAGUACUACGUCUCAGAAGGCACAUGAGGAUCACCCAUGUUCCUU | – | – | 13.6 | 44.9
GAGUUGAACGAGAAGGCCACUACAUGAGGAUCACCCAUGUCGUAGAGUAUUGGAGGAUAUCGAUAGGCGUCUCAUGAGGACAUA | – | – | 25.1 | 13.4
UCUCGACAUGAGGAUCACCCAUGUCAGGAUAUUGUGUUUGAGGUUUUUUACCUUUUGGCAAGAAGGGAUGUGUG | – | – | 27.5 | 28.9
AUUUAUUAGUAAGGAUAUACUAGCGAUUAGCUUGUAGAAGGUACAGUCUUAUGUAUAGCAUGUUAACAUGAGGAUCACCCAUGU | 23.2 | 13.1 | – | –
AAGAAAGAAACAUAGGAUAUCAAGGAUAUAACAUGAGGAUCACCCAUGUAAAUACGAAAGUAUAAUGAGAAGGAUGGAUGAUCUAC | 238 | 437 | – | –
CGUGGCCGAGGAUAUACGGACGUGUCGCCGGGUGUCGUGGGACAUGAGGAUCACCCAUGUAGAAGGUGGUUGUC | – | – | 53.5 | 39
CAGUACUGAGGAUAUACAUGAGGAUCACCCAUGUGUUCCAGCUAGGAAACUAGCAAAGGUAGAAGGCAGUACUG | – | – | 23.8 | 521
AUAUUUUUGUAGAAGGUACGUGAUUAGUCAAAGUAAGGAUAUACUGACAUGAGGAUCACCCAUGUUUUAAUAGUUAACAGUUCU | 12.9 | 8.01 | – | –
CGGCCGGGUCGAGGAUAUAAGUCUAGGACAUGAGGAUCACCCAUGUAUGUCUUAGAAGGCGACCCGGCCAGCCUGUUACAGGCA | 31.7 | 7.21 | – | –
ACGACGAAAGUCGAACGAUGAUCGAGAAGGACAUGAGGAUCACCCAUGUUCCCUGUAACAGGCAUGUAGGAUAUCGAUCAUCGA | – | – | 3.99 | 7.18
ACUUACUGAGGAUAUACAUAGAUUUACAUGAGGAUCACCCAUGUUCCUCUAUGUAUAUAUGUAGAAGGCAGAAGGU | – | – | 24.6 | 77.8
AUUAGGUAAGGAUAUACAUGAGGAUCACCCAUGUAGGUUAACGCAACCGGGUCCGGCUGUAGAAGGUGCAACGU | – | – | 32.5 | 32.6
GUACGGAAGGAGAAGGGCUAGGAGGUCCAGCUUAUGUGUGUUGCAACAUGAGGAUCACCCAUGUAGCAGGAUAUCCUUUGUACA | – | – | 45.7 | 265
